Laboratory results from ChEMBL document CHEMBL4765453, “Phenanthrolinic analogs of quinolones show antibacterial activity against M. tuberculosis” (Eur J Med Chem, 2020).
Converted amounts (≈) assume the structure as drawn.

Legend:
Type in all cases: functional
Details in all cases: time 7 day
[1] = tested on: Mycobacterium tuberculosis; test: Antitubercular activity against FQ resistant Mycobacterium tuberculosis H37Rv harboring gyrA Gly-88-Cys mutant measured after 7 days by resazurin microtiter assay
In short: (§1)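 Resazurin microtiter assay with two-fold drug dilutions in complete 7H9 broth. Exponential-phase cells are diluted to a final OD600 of 0.005 in 7H9 without Tween. Incubation is 7 days at 37°C, then 0.01% resazurin is added and plates are held 24 h more. MIC is the lowest concentration preventing the blue-to-pink change. Each MIC is determined three times in duplicate experiments.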

[2] = tested on: Mycobacterium tuberculosis; test: Antitubercular activity against FQ resistant Mycobacterium tuberculosis H37Rv harboring gyrA Asp-94-Gly/gyrB Asp-500-Asn mutant measured after 7 days by resazurin microtiter assay; in short: as §1
[3] = tested on: Mycobacterium tuberculosis; test: Antitubercular activity against FQ resistant Mycobacterium tuberculosis H37Rv harboring gyrA Ala-90-Val/gyrB Glu-540-Val mutant measured after 7 days by resazurin microtiter assay; in short: as §1
[4] = tested on: Mycobacterium tuberculosis; test: Antitubercular activity against FQ resistant Mycobacterium tuberculosis H37Rv harboring gyrA Ala-90-Val mutant measured after 7 days by resazurin microtiter assay; in short: as §1
[5] = tested on: Mycobacterium tuberculosis; test: Antitubercular activity against FQ resistant Mycobacterium tuberculosis H37Rv harboring gyrA Ser-91-Pro mutant measured after 7 days by resazurin microtiter assay; in short: as §1
[6] = tested on: Mycobacterium tuberculosis; test: Antitubercular activity against FQ resistant Mycobacterium tuberculosis H37Rv harboring gyrA Asp-94-Gly mutant measured after 7 days by resazurin microtiter assay; in short: as §1

Compound	MIC90 [1] [µM]	MIC90 [2] [µM]	MIC90 [3] [µM]	MIC90 [4] [µM]	MIC90 [5] [µM]	MIC90 [6] [µM]
Cn1cc(C(=O)O)c(=O)c2cc([N+](=O)[O-])c3cccnc3c21	2.64 (≈ 0.79 µg/mL)	5.28 (≈ 1.58 µg/mL)	5.28 (≈ 1.58 µg/mL)	5.28 (≈ 1.58 µg/mL)	5.28 (≈ 1.58 µg/mL)	2.64 (≈ 0.79 µg/mL)
CCOC(=O)c1cn(C)c2c(cc([N+](=O)[O-])c3cccnc32)c1=O	>50	>50	>50	>50	>50	1.21 (≈ 0.396 µg/mL)
CCn1cc(C(=O)O)c(=O)c2cc([N+](=O)[O-])c3cccnc3c21	11.68 (≈ 3.66 µg/mL)	5.84 (≈ 1.83 µg/mL)	11.68 (≈ 3.66 µg/mL)	11.68 (≈ 3.66 µg/mL)	11.68 (≈ 3.66 µg/mL)	2.99 (≈ 0.937 µg/mL)
CCOC(=O)c1cn(CC)c2c(cc([N+](=O)[O-])c3cccnc32)c1=O	>50	>50	>50	>50	>50	4.99 (≈ 1.7 µg/mL)
COc1c(N2C[C@@H]3CCCN[C@@H]3C2)c(F)cc2c(=O)c(C(=O)O)cn(C3CC3)c12 [MOXIFLOXACIN]	6.16 (≈ 2.47 µg/mL)	6.16 (≈ 2.47 µg/mL)	6.16 (≈ 2.47 µg/mL)	3.08 (≈ 1.24 µg/mL)	6.16 (≈ 2.47 µg/mL)	3.08 (≈ 1.24 µg/mL)
CCn1cc(C(=O)O)c(=O)c2ccc(C)nc21 [NALIDIXIC ACID]	>50	>50	>50	>50	>50	>50
CC1COc2c(N3CCN(C)CC3)c(F)cc3c(=O)c(C(=O)O)cn1c23 (configuration not stated) [OFLOXACIN]	27.6 (≈ 9.97 µg/mL)	27.6 (≈ 9.97 µg/mL)	27.6 (≈ 9.97 µg/mL)	13.8 (≈ 4.99 µg/mL)	27.6 (≈ 9.97 µg/mL)	13.8 (≈ 4.99 µg/mL)
